For data set [1], the target named is T1, G-protein coupled receptor 52 (Homo sapiens, UniProt Q9Y2T5). Kind of data set: Agonist activity at human GPR52 expressed in CHO cells assessed as increase in cAMP level after 30 mins by AlphaScreen assay. Type of data set: functional, cell-based. The method in brief:
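CHO cells stably expressing human GPR52 (10,000/well) exposed to compound at various concentrations, 30 min, 37°C, in HBSS with 5 mM HEPES pH 7.6, 0.5% BSA, 100 µM IBMX and 100 µM Ro20-1724. AlphaScreen acceptor/donor beads added overnight at room temperature. Response expressed relative to a reference benzofuran agonist (100%). EC50 from mean curves, n = 2–4, 95% CI.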

Data set [2] has as its target T1, G-protein coupled receptor 52. Kind of data set: Agonist activity at human GPR52 expressed in CHO cells assessed as increase in cAMP level after 30 mins by AlphaScreen assay relative to (N-(2-hydroxyethyl)-3-(2-(3-(trifluoromethyl)benzyl)-1-benzofuran-4-yl)benzamide). It counts as functional, cell-based. A digest of the protocol:
(§1)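 CHO cells stably expressing human GPR52, 10,000 cells per well, exposed to compound 30 min at 37°C in HBSS with 5 mM HEPES pH 7.6, 0.5% BSA, 100 µM IBMX and 100 µM Ro20-1724. cAMP measured by AlphaScreen with acceptor and biotinylated donor beads after overnight room-temperature incubation. Emax set relative to the reference benzofuran benzamide (100%). EC50 taken from mean curves, n = 2–4, with 95% CI.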

Data set [3] shares this target. Kind of data set: Agonist activity at human GPR52 expressed in CHO cells assessed as increase in cAMP level at 1 uM after 30 mins by AlphaScreen assay relative to (N-(2-hydroxyethyl)-3-(2-(3-(trifluoromethyl)benzyl)-1-benzofuran-4-yl)benzamide). It counts as functional, cell-based. The method in brief: as §1
Data set [4] in a line: AUC (0 to 8 hrs) in Sprague-Dawley rat at 1 mg/kg, po administered as cassette dose by LC-MS/MS analysis. It counts as ADME, organism-based. The arrangement: time < 8 hr, dose 1 mg/kg, route oral. The settings on record: in vivo. The method in brief:
(§2)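 Cassette dosing in non-fasted male SD rats (n = 3): i.v. 0.1 mg/kg or p.o. 1 mg/kg. Plasma prepared from blood, deproteinized, centrifuged, supernatant measured by LC/MS/MS. AUC taken over 0–8 h.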

Data set [5] in a line: Total clearance in Sprague-Dawley rat at 0.1 mg/kg, iv or 1 mg/kg, po administered as cassette dose by LC/MS/MS analysis. It counts as ADME, organism-based. The settings on record: in vivo. The method in brief: as §2
A short description of data set [6]: Oral bioavailability in Sprague-Dawley rat at 1 mg/kg administered as cassette dose by LC-MS/MS analysis. The settings on record: in vivo. It counts as ADME, organism-based. The method in brief: as §2

The record followed here is ChEMBL document CHEMBL4033652, “Design, synthesis, and pharmacological evaluation of 4-azolyl-benzamide derivatives as novel GPR52 agonists” (Bioorg Med Chem, 2017).

T1 sequence (Q9Y2T5 whole entry): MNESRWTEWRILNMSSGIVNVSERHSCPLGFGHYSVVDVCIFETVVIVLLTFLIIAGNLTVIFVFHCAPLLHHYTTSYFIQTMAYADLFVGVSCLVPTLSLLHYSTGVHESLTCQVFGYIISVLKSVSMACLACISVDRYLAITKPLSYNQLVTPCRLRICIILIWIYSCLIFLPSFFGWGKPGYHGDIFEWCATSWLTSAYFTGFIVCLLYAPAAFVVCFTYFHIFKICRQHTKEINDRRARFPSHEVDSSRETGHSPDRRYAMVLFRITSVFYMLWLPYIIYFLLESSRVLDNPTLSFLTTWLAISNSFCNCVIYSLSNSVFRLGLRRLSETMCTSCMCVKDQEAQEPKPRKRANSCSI

As to `Cc1nc(Cc2cccc(C(F)(F)F)c2)sc1-c1ccc(C(N)=O)cc1`, the EC50 in data set [1] worked out at 220 nM. Also, the Emax in data set [2] turned out to be 93%.

Take `Cc1nc(Cc2cccc(C(F)(F)F)c2)sc1-c1ccc(C(N)=O)nc1` [TP-024n]: the EC50 in data set [1] is over 1000 nM. In addition, in data set [3], the Emax stood at 11%.

As to `COc1cccc(Cc2nc(C)c(-c3ccc(C(N)=O)c(C)c3)s2)c1`, the EC50 in data set [1] amounted to 160 nM. In addition, in data set [2], the Emax was 85%.

For the compound `Cc1nc(Cc2cccc(C(F)(F)F)c2)sc1-c1ccc(C(N)=O)c(C(F)(F)F)c1`, in data set [1], the EC50 came out at 110 nM. For the same compound, in data set [2], the Emax is 92%.

As to `Cc1cc(-c2sc(Cc3cc(F)cc(Cl)c3)nc2C)ccc1C(N)=O`, the EC50 in data set [1] is 25 nM. For the same compound, the Emax in data set [2] amounted to 88%.

Consider `Cc1nc(Cc2cccc(C(F)(F)F)c2)sc1-c1ccc(C(N)=O)cn1`, for which the EC50 in data set [1] amounted to 400 nM. The Emax in data set [2] stood at 70%.

With `Cc1cc(-c2cc(Cc3cc(F)cc(C(F)(F)F)c3)nn2C)ccc1C(N)=O`, the EC50 in data set [1] is 23 nM. The compound also gave an AUC(0-t) at 8 h in data set [4] of 155 ng·h/mL. Moreover, the Emax in data set [2] is 123%. The compound further had a clearance in data set [5] of 32.9 mL/min/kg. For the same compound, the bioavailability in data set [6] stood at 30.5%.

As to `Cc1cc(-c2sc(Cc3cccc(N(C)C)c3)nc2C)ccc1C(N)=O`, the EC50 in data set [1] is 690 nM. Further, in data set [2], the Emax is 101%.

Take `Cc1cc(C(N)=O)ccc1-c1sc(Cc2cccc(C(F)(F)F)c2)nc1C`: the EC50 in data set [1] came out at 1400 nM. Moreover, the Emax in data set [2] is 87%.

`Cc1nc(Cc2cccc(C(F)(F)F)c2)sc1-c1ccc(C(N)=O)c(C(C)C)c1`: the EC50 in data set [1] worked out at 370 nM. For the same compound, the Emax in data set [2] was 63%.
